This passage reports MIC results from ChEMBL document CHEMBL1143493, “Synthesis of 2-[3,5-substituted pyrazol-1-yl]-4,6-trisubstituted triazine derivatives as antimalarial agents” (2005).

Converted amounts (≈) assume the structure as drawn.

In general, MIC refers to the lowest concentration that inhibits growth of the organism. Low readings indicate greater potency, high ones weaker potency.

The subject of this assay is Plasmodium falciparum. In words: Minimum inhibitory concentration against Plasmodium falciparum NF-54 after 40 hrs. The assay is classed as functional. In outline:
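Rieckmann-type microassay. NF-54 is kept in RPMI-1640 with 25 mM Hepes, 1% D-glucose, 0.23% NaHCO3 and 10% heat-inactivated human serum, then synchronized to ring stage with 5% D-sorbitol. Ring-stage parasites at about 1% parasitemia and 3% hematocrit are exposed in duplicate to […] for 36–40 h at 37 °C in a candle jar. Maturation is read on Giemsa smears. MIC is the concentration that completely blocks schizont maturation.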
Regarding `COc1ccc(-c2cc(SC)n(-c3nc(NCCN4CCOCC4)nc(NCCN4CCOCC4)n3)n2)cc1OC`, inhibition of growth (MIC) required 2 µg/mL (≈ 3.41 µM).

On to `COc1ccccc1CN1CCN(c2nc(N3CCN(Cc4ccccc4OC)CC3)nc(-n3nc(-c4cc(OC)c(OC)c(OC)c4)cc3SC)n2)CC1`, for which 50 µg/mL (≈ 65.1 µM) was the least that counted as inhibitory (MIC). Compared with the last molecule, the MIC is about 25-fold higher.

As to `COc1cc(-c2cc(SC)n(-c3nc(NC4CCCCC4)nc(NC4CCCCC4)n3)n2)cc(OC)c1OC`, the minimum inhibitory concentration (MIC) came to 2 µg/mL (≈ 3.61 µM). Compared with the last molecule, the MIC is about 25-fold lower.

`COc1cc(-c2cc(SC)n(-c3nc(N4CCOCC4)nc(N4CCOCC4)n3)n2)cc(OC)c1OC` came in with an MIC of more than 50 µg/mL.

Take `COc1cc(-c2cc(SC)n(-c3nc(N4CCCCC4)nc(N4CCCCC4)n3)n2)cc(OC)c1OC`: the MIC was more than 50 µg/mL.

The molecule `COc1ccc(-c2cc(SC)n(-c3nc(NC4CCCCC4)nc(NC4CCCCC4)n3)n2)cc1OC` registered an MIC of 50 µg/mL (≈ 95.5 µM).

The molecule `COc1cc(-c2cc(SC)n(-c3nc(Nc4ccccc4C)nc(Nc4ccccc4C)n3)n2)cc(OC)c1OC` returned an MIC of 1 µg/mL (≈ 1.76 µM).

With `COc1cc(-c2cc(SC)n(-c3nc(NCCN4CCOCC4)nc(NCCN4CCOCC4)n3)n2)cc(OC)c1OC`, inhibition of growth (MIC) required 1 µg/mL (≈ 1.62 µM).

For the molecule `COc1cc(-c2cc(SC)n(-c3nc(NCCCN4CCOCC4)nc(NCCCN4CCOCC4)n3)n2)cc(OC)c1OC`, inhibition of growth (MIC) required 10 µg/mL (≈ 15.5 µM).

In turn, `COc1ccccc1CN1CCN(c2nc(N3CCN(Cc4ccccc4OC)CC3)nc(-n3nc(-c4ccc(OC)c(OC)c4)cc3SC)n2)CC1` yielded an MIC of 50 µg/mL (≈ 67.8 µM).

With `COc1ccc(-c2cc(SC)n(-c3nc(Nc4ccccc4C)nc(Nc4ccccc4C)n3)n2)cc1OC`, the MIC worked out at 10 µg/mL (≈ 18.5 µM).

On to `COc1ccc(-c2cc(SC)n(-c3nc(NCc4ccccc4)nc(NCc4ccccc4)n3)n2)cc1OC`, for which the MIC was more than 50 µg/mL.

`COc1ccc(-c2cc(SC)n(-c3nc(N4CCN(c5ccccc5)CC4)nc(N4CCN(c5ccccc5)CC4)n3)n2)cc1OC` displayed an MIC of 10 µg/mL (≈ 15.4 µM).

Regarding `COc1ccc(-c2cc(SC)n(-c3nc(N4CCOCC4)nc(N4CCOCC4)n3)n2)cc1OC`, the MIC was 10 µg/mL (≈ 20 µM).

Take `COc1cc(-c2cc(SC)n(-c3nc(N4CCN(c5ccccc5)CC4)nc(N4CCN(c5ccccc5)CC4)n3)n2)cc(OC)c1OC`: the lowest concentration to inhibit growth (MIC) was 50 µg/mL (≈ 73.5 µM).

`COc1cc(-c2cc(SC)n(-c3nc(N4CCc5ccccc5C4)nc(N4CCc5ccccc5C4)n3)n2)cc(OC)c1OC` came in with an MIC of more than 50 µg/mL.

`COc1ccc(-c2cc(SC)n(-c3nc(N4CCc5ccccc5C4)nc(N4CCc5ccccc5C4)n3)n2)cc1OC` had an MIC of 50 µg/mL (≈ 84.5 µM).

`COc1ccc(-c2cc(SC)n(-c3nc(N4CCCCC4)nc(N4CCCCC4)n3)n2)cc1OC`: the minimal inhibitory concentration (MIC) is 10 µg/mL (≈ 20.2 µM).

In turn, `COc1cc(-c2cc(SC)n(-c3nc(N4CCN(Cc5ccccc5)CC4)nc(N4CCN(Cc5ccccc5)CC4)n3)n2)cc(OC)c1OC` had an MIC of 50 µg/mL (≈ 70.6 µM).

The molecule `COc1cc(-c2cc(SC)n(-c3nc(NCc4ccccc4)nc(NCc4ccccc4)n3)n2)cc(OC)c1OC` yielded an MIC of 2 µg/mL (≈ 3.51 µM).

Take `COc1ccc(-c2cc(SC)n(-c3nc(N4CCN(Cc5ccccc5)CC4)nc(N4CCN(Cc5ccccc5)CC4)n3)n2)cc1OC`: the MIC came to 2 µg/mL (≈ 2.95 µM).

`COc1ccc(-c2cc(SC)n(-c3nc(NCCCN4CCOCC4)nc(NCCCN4CCOCC4)n3)n2)cc1OC` gave an MIC of 10 µg/mL (≈ 16.3 µM).

Molecule `CC1(C)N=C(N)N=C(N)N1c1ccc(Cl)cc1` [CYCLOGUANIL] came in with an MIC of 64 µg/mL (≈ 254 µM).
